Test results published in ChEMBL document CHEMBL1165908, “Novel benzimidazole-pyrimidine conjugates as potent antitumor agents” (Eur J Med Chem, 2010).

Columns and labels:
[1] = Toxicity in ip dosed mouse assessed as mortality after 24 hrs; assay type: organism-based; conditions: in vivo
Procedure, shortened: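 Lorke two-phase design in mice, single intraperitoneal dose per group. Phase 1: three groups of three animals, each group one dose, observed 24 h for mortality and general behaviour. Phase 2: 3–4 groups of one mouse, doses chosen from phase 1 findings, observed 24 h. LD50 taken as geometric mean of lowest lethal dose and highest non-lethal dose; reported in mg/kg.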

HL-60 = assay: Cytotoxicity against human HL60 cells after 3 days by MTT assay; assay type: functional, cell-based; conditions: HL-60, 72 h
KB = assay: Cytotoxicity against human KB cells after 3 days by MTT assay; assay type: functional, cell-based; conditions: 72 h
Procedure, shortened: (§1)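 Cells grown in RPMI 1640 with 10% fetal calf serum, plated at 2 × 10^4 cells, held 12 h at 37 °C in 5% CO2, then exposed to test sample for 3 days at 37 °C. MTT added for 4 h, formazan dissolved in DMSO, absorbance read at 570 nm. IC50 taken as 50% growth inhibition relative to untreated control; each experiment run at least 3 times.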

NCI-H460 = assay: Cytotoxicity against human NCI-H460 cells after 3 days by MTT assay; assay type: functional, cell-based; conditions: NCI-H460, 72 h; procedure, shortened: as §1
SK-MEL-28 = assay: Cytotoxicity against human SK-MEL-28 cells after 3 days by MTT assay; assay type: functional, cell-based; conditions: SK-MEL-28, 72 h; procedure, shortened: as §1
GOTO = assay: Cytotoxicity against human GOTO cells after 3 days by MTT assay; assay type: functional, cell-based; conditions: 72 h; procedure, shortened: as §1
SK-OV-3 = assay: Cytotoxicity against human SKOV3 cells after 3 days by MTT assay; assay type: functional, cell-based; conditions: SK-OV-3, 72 h; procedure, shortened: as §1
U-937 = assay: Cytotoxicity against human U937 cells after 3 days by MTT assay; assay type: functional, cell-based; conditions: U-937, 72 h; procedure, shortened: as §1
[2] = Cytotoxicity against human RKOp27 cells after 3 days by MTT assay; assay type: functional, cell-based; conditions: RKOp27, 72 h; procedure, shortened: as §1
SF-268 = assay: Cytotoxicity against human SF268 cells after 3 days by MTT assay; assay type: functional, cell-based; conditions: SF-268, 72 h; procedure, shortened: as §1
K562 = assay: Cytotoxicity against human K562 cells after 3 days by MTT assay; assay type: functional, cell-based; conditions: K562, 72 h; procedure, shortened: as §1
G-361 = assay: Cytotoxicity against human G361 cells after 3 days by MTT assay; assay type: functional, cell-based; conditions: G-361, 72 h; procedure, shortened: as §1
NB1 = assay: Cytotoxicity against human NB-1 cells after 3 days by MTT assay; assay type: functional, cell-based; conditions: NB1, 72 h; procedure, shortened: as §1

ClCc1nc2ccccc2[nH]1
LD50 at 24 h [1]: 253 mg/kg

N#Cc1c(NC(N)=O)nc(SCc2nc3ccccc3[nH]2)nc1-c1ccccc1
IC50 (HL-60): 2.9 nM
IC50 (KB): 9.6 nM
IC50 (NCI-H460): 14.7 nM
IC50 (SK-MEL-28): 4.8 nM
LD50 at 24 h [1]: 347 mg/kg
IC50 (GOTO): 11.3 nM
IC50 (SK-OV-3): 6.75 nM
IC50 (U-937): 3.37 nM
IC50 [2]: 2.5 nM
IC50 (SF-268): 3.37 nM
IC50 (K562): 4.54 nM
IC50 (G-361): 2.55 nM
IC50 (NB1): 7.35 nM

N#Cc1c(NC(N)=S)nc(SCc2nc3ccccc3[nH]2)nc1-c1ccccc1
IC50 (HL-60): 5.81 nM
IC50 (KB): 3.2 nM
IC50 (NCI-H460): 3.37 nM
IC50 (SK-MEL-28): 4.8 nM
LD50 at 24 h [1]: 327 mg/kg
IC50 (GOTO): 4.8 nM
IC50 (SK-OV-3): 7.81 nM
IC50 (U-937): 20 nM
IC50 [2]: 2.63 nM
IC50 (SF-268): 3.37 nM
IC50 (K562): 11.9 nM
IC50 (G-361): 5.81 nM
IC50 (NB1): 11.9 nM

N#Cc1c(-c2ccccc2)nc(SCc2nc3ccccc3[nH]2)nc1N1CCN(S(=O)(=O)c2ccccc2)CC1
IC50 (HL-60): 4.23 nM
IC50 (KB): 3 nM
IC50 (NCI-H460): 4.6 nM
IC50 (SK-MEL-28): 6.41 nM
LD50 at 24 h [1]: 327 mg/kg
IC50 (GOTO): 5.81 nM
IC50 (SK-OV-3): 2.77 nM
IC50 (U-937): 6.2 nM
IC50 [2]: 7.35 nM
IC50 (SF-268): 2.87 nM
IC50 (K562): 3 nM
IC50 (G-361): 8.62 nM
IC50 (NB1): 3.28 nM

CCNc1nc(SCc2nc3ccccc3[nH]2)nc(-c2ccccc2)c1C#N
IC50 (HL-60): 3.96 nM
IC50 (KB): 7.35 nM
IC50 (NCI-H460): 2.87 nM
IC50 (SK-MEL-28): 5.3 nM
LD50 at 24 h [1]: 325 mg/kg
IC50 (GOTO): 3.96 nM
IC50 (SK-OV-3): 7.35 nM
IC50 (U-937): 2.63 nM
IC50 [2]: 7.35 nM
IC50 (SF-268): 7.35 nM
IC50 (K562): 4.38 nM
IC50 (G-361): 4.38 nM
IC50 (NB1): 2.63 nM

N#Cc1c(Nc2ccncc2)nc(SCc2nc3ccccc3[nH]2)nc1-c1ccccc1
IC50 (HL-60): 2.77 nM
IC50 (KB): 3.2 nM
IC50 (NCI-H460): 2.77 nM
IC50 (SK-MEL-28): 4.46 nM
LD50 at 24 h [1]: 316 mg/kg
IC50 (GOTO): 2.55 nM
IC50 (SK-OV-3): 4.46 nM
IC50 (U-937): 7.35 nM
IC50 [2]: 5.81 nM
IC50 (SF-268): 2.4 nM
IC50 (K562): 10 nM
IC50 (G-361): 2.55 nM
IC50 (NB1): 6.75 nM

N#Cc1c(-c2ccccc2)nc(SCc2nc3ccccc3[nH]2)nc1N1CCN(C(=O)c2ccccc2)CC1
IC50 (HL-60): 6.75 nM
IC50 (KB): 3 nM
IC50 (NCI-H460): 3.2 nM
IC50 (SK-MEL-28): 8.9 nM
LD50 at 24 h [1]: 327 mg/kg
IC50 (GOTO): 8.62 nM
IC50 (SK-OV-3): 4 nM
IC50 (U-937): 2.68 nM
IC50 [2]: 2.55 nM
IC50 (SF-268): 2.8 nM
IC50 (K562): 3.4 nM
IC50 (G-361): 2.4 nM
IC50 (NB1): 7.35 nM

CCCCCOC(=O)Nc1nc(=O)n([C@@H]2O[C@H](C)[C@@H](O)[C@H]2O)cc1F [CAPECITABINE]
IC50 [2]: 4330 nM

Cl.N=c1[nH]c(=S)[nH]c2nc(SCc3nc4ccccc4[nH]3)nc(-c3ccccc3)c12
IC50 (HL-60): 6.75 nM
IC50 (KB): 7.3 nM
IC50 (NCI-H460): 3 nM
IC50 (SK-MEL-28): 3.37 nM
LD50 at 24 h [1]: 389 mg/kg
IC50 (GOTO): 11.9 nM
IC50 (SK-OV-3): 3.5 nM
IC50 (U-937): 2.8 nM
IC50 [2]: 2.5 nM
IC50 (SF-268): 3.5 nM
IC50 (K562): 14.7 nM
IC50 (G-361): 3.37 nM
IC50 (NB1): 3.28 nM

N#Cc1c(O)nc(SCc2nc3ccccc3[nH]2)nc1-c1ccccc1
IC50 (HL-60): 2.55 nM
IC50 (KB): 6.2 nM
IC50 (NCI-H460): 2.5 nM
IC50 (SK-MEL-28): 7.7 nM
LD50 at 24 h [1]: 345 mg/kg
IC50 (GOTO): 7.81 nM
IC50 (SK-OV-3): 2.55 nM
IC50 (U-937): 3.28 nM
IC50 [2]: 6.09 nM
IC50 (SF-268): 3.2 nM
IC50 (K562): 4.63 nM
IC50 (G-361): 3.43 nM
IC50 (NB1): 6.57 nM

N#Cc1c(NNC(N)=S)nc(SCc2nc3ccccc3[nH]2)nc1-c1ccccc1
IC50 (HL-60): 4.54 nM
IC50 (KB): 3 nM
IC50 (NCI-H460): 3.37 nM
IC50 (SK-MEL-28): 3.2 nM
LD50 at 24 h [1]: 345 mg/kg
IC50 (GOTO): 2.55 nM
IC50 (SK-OV-3): 3 nM
IC50 (U-937): 3 nM
IC50 [2]: 3.2 nM
IC50 (SF-268): 3.37 nM
IC50 (K562): 8.9 nM
IC50 (G-361): 3.96 nM
IC50 (NB1): 5.81 nM

O=c1[nH]cc(F)c(=O)[nH]1 [FLUOROURACIL]
IC50 (KB): 4460 nM

COc1cccc2c1C(=O)c1c(O)c3c(c(O)c1C2=O)C[C@@](O)(C(=O)CO)C[C@@H]3O[C@H]1C[C@H](N)[C@H](O)[C@H](C)O1 [DOXORUBICIN]
IC50 (SK-OV-3): 4160 nM
IC50 (K562): 6.12 nM
